# Compound activity deposited in PubChem by The Scripps Research Institute Molecular Screening Center.
# HGIII-sPLA2 inh – Inhibits HGIII-sPLA2 liposome hydrolysis, primary screen; Q9NZ20; QFRET BODIPY PC-A2 liposome hydrolysis, fluorescence; inhibition, % at 12.2 µM; actives 0.56% (n = 370,000);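 active = inhibition above mean plus 3 SD of compounds lying within the high and low control bounds, cut at about 19% in these data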
# Target sequence (Q9NZ20 whole entry, looked up): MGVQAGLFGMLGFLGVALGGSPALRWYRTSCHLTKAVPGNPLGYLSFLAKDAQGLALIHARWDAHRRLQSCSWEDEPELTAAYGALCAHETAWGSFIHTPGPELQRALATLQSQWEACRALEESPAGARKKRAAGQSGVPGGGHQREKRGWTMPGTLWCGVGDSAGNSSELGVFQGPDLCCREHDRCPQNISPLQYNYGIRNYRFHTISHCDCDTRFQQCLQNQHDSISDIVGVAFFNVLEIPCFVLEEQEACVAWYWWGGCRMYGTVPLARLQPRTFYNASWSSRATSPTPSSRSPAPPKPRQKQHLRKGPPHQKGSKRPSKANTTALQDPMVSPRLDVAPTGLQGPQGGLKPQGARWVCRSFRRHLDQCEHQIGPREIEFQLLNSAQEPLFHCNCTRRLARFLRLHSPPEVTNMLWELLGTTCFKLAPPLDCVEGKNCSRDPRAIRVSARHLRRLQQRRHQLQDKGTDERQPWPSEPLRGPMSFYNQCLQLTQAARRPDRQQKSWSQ
# DAGLB inh – diacylglycerol lipase beta (human) inhibition; Q8NCG7; actives 0.059% (n = 340,000); AID 504411; HEK293T DAGLB membrane lysate, EnzChek fluorogenic substrate; inhibition, % at 5.17 µM; in the data active = inhibition above about 34%
# PLCg1 inh – PLC-gamma1 (human) inhibition, primary screen. AID 720700. P19174. purified PLC-gamma1, fluorogenic substrate, fluorescence. inhibition, % at 12.2 µM. actives 0.84% (n = 370,000); in the data active = inhibition above about 9.5%
# PLC-beta3 inh – inhibitors of human phospholipase C beta3; Q01970; Purified PLC-beta3, fluorogenic substrate, fluorescence; inhibition, % at 12.2 µM; actives 0.18% (n = 370,000); in the data active = inhibition above about 11%
# TbMetRS inhib – Trypanosoma brucei MetRS inhibition; actives 0.4% (n = 360,000); inhibition, % at 11.9 µM; purified T. brucei MetRS, ATP depletion, Kinase-Glo luminescence;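 active = inhibition above a per-plate cutoff of the control wells' mean inhibition plus 3 SD, cut at about 5.5% in these data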
#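 Material – parasite MetRS enzyme · Medium – HEPES-MgCl2-KCl buffer plus DTT, spermine, BSA, pyrophosphatase · Reagent – ATP, methionine and E. coli bulk tRNA substrates · Times – 15 min enzyme-compound preincubation, 2 h reaction, 10 min detection, 25 °C · Measured by – luminescence of leftover ATP · Evaluation – percent inhibition relative to median high and low control wells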
# Tb MetRS conf – confirmation of Trypanosoma brucei MetRS inhibitors. actives 93% (n = 1,400). AID 624412. shares compounds with TbMetRS inhib. T. brucei MetRS enzyme, luminescence (ATP depletion). inhibition, % at 11.9 µM; in the data active = inhibition above about 7%
# Jurkat cytotox – counter-screen for T. brucei MetRS inhibitors: Jurkat cell cytotoxicity; shares compounds with TbMetRS inhib; Jurkat cells viability, ATP luminescence; inhibition, % at 8.3 µM; actives 12% (n = 1,400); AID 624413; in the data active = inhibition above about 15%
# Tb MetRS inh FP – inhibits T. brucei methionyl tRNA synthetase in orthogonal FP test; shares compounds with TbMetRS inhib; purified T. brucei MetRS, fluorescence polarization; inhibition, % at 11.9 µM; actives 44% (n = 1,400); AID 651607; in the data active = inhibition above about 17%
# Hits are given with their value; n = inactive; x = no result shown. Most compounds without a hit are left out; they make up all but 1.9% or so of the library.
SMILES,HGIII-sPLA2 inh,DAGLB inh,PLCg1 inh,PLC-beta3 inh,TbMetRS inhib,Tb MetRS conf,Jurkat cytotox,Tb MetRS inh FP
CN(CC(=O)Nc1cccc(F)c1)C(=O)c1ccc(-c2ccc(Cl)cc2)o1,n,n,n,n,20.5,39.4,n,23.6
CCOc1ccc(C=Nn2c(-c3cccc(OC(C)C)c3)n[nH]c2=S)cc1,n,x,n,n,x,x,x,x
COc1ccccc1CCn1cnc(-c2ccc(OC)c(OC)c2)c1CC(C)C,n,x,n,n,x,x,x,x
C[C@H](CO)N1C[C@H](C)[C@@H](CN(C)S(=O)(=O)c2ccc(F)cc2)Oc2ccc(NC(=O)Nc3ccccc3)cc2C1=O,n,n,n,n,n,x,x,x
Cc1ccc(S(=O)(=O)N2CCCC(C(=O)Nc3c(C)n(C)n(-c4ccccc4)c3=O)C2)cc1 (stereo not given),n,x,n,n,x,x,x,x
COc1cccc(CN2CCCC(C(=O)Nc3ccc(-c4cscn4)cc3)C2)c1 (stereo not given),n,n,n,n,7.4,27.9,n,n
O=C(C(=O)N1CCN(C(=O)c2ccccc2C(F)(F)F)CC1)c1cccc(C(F)(F)F)c1,n,x,n,n,x,x,x,x
O=C(Nc1ccc2nc(-c3cccnc3)[nH]c2c1)c1ccco1,n,n,n,n,n,x,x,x
CC1CCN(C(=O)CSc2nnc(-c3cccnc3)n2C2CCCCC2)CC1,n,n,n,n,n,x,x,x
Cc1ccc(C)c(C(=O)Nc2nc3ccccc3[nH]2)c1,n,n,n,n,n,x,x,x
O=C(Nc1c(-c2ccccc2)nc2ncccn12)c1ccccc1,n,x,n,n,x,x,x,x
O=C(NCCc1ccc(Cl)cc1)c1ccc2c(c1)ncn2C1CCCCC1,n,x,n,n,x,x,x,x
Cc1ccc(NC(=O)C(C)c2cccc(C(=O)c3ccccc3)c2)cc1O (stereo not given),n,n,n,n,84,99,33,78
Cc1cccc(OCCSCc2nc3ccccc3[nH]2)c1,n,n,n,n,8.7,19.6,n,n
Cc1ccc2nc(CCc3nc4ccc(C)cc4[nH]3)[nH]c2c1,n,n,n,n,6.4,11,n,n
COC(=O)[C@]12C[C@H](CC(=O)N3CCN(C(=O)C4CC4)CC3)C(=O)N(Cc3cccc4ccccc34)C1=C[C@H](C(C)(C)C)O[C@@H]2C,n,x,n,n,x,x,x,x
O=C(O)c1ccc(-n2cncn2)c([N+](=O)[O-])c1,n,n,n,n,n,x,x,x
COc1cc2nc(Nc3cccc(F)c3)nc(N)c2cc1OC,n,n,n,n,9.1,29,n,25
C[C@@H]1NS(=O)(=O)c2ccc(F)cc2O[C@@H]1c1ccccc1,n,x,n,n,x,x,x,x
Cc1ccc(Nc2nc3ccccc3[nH]2)nc1,n,n,n,n,8.1,26,n,n
Cc1ccc(NC(=O)c2cc(-c3ccc(F)cc3)on2)cc1C,n,n,n,n,n,x,x,x
Cc1ccc(CN=C2Nc3ccccc3CS2)cc1,n,n,n,n,19,32,n,n
Cc1cc(Oc2cccnc2)ccc1NC(=O)Cc1c(C)[nH]c2ccccc12,n,x,n,n,x,x,x,x
O=C(NCc1nc2ccccc2[nH]1)C1=C[C@H](c2ccccc2)C[C@H](OCCCCO)O1,n,n,n,n,39,74,n,45
Clc1ccc2nc(-c3ccc(Cl)nc3)[nH]c2c1,n,n,n,n,24.9,46.2,15.1,22.1
SMILES,HGIII-sPLA2 inh,DAGLB inh,PLCg1 inh,PLC-beta3 inh,TbMetRS inhib,Tb MetRS conf,Jurkat cytotox,Tb MetRS inh FP
O=C(Nc1cccnc1)c1ccc(COc2cc(Cl)ccc2Cl)o1,n,n,n,n,6.8,15,n,18
CNc1c(C(=O)O)ccc2c1C(=O)c1ccccc1C2=O,n,n,n,n,n,x,x,x
Clc1ccc(CN=C2Nc3ccccc3CS2)cc1,n,n,n,n,12,25,n,n
COc1ccc(S(=O)(=O)NC(=O)C2(C)CCN2C(=O)C2CC2)cc1 (stereo not given),n,x,n,n,10.5,5.8,n,n
O=C(NCc1ccc2c(c1)OCO2)C1CC(=O)N(c2ccc(Cl)cc2)C1 (stereo not given),n,n,n,n,8.9,16,n,n
COc1ccccc1N1CCN(S(=O)(=O)c2ccc3c(c2)n(C)c(=O)c(=O)n3C)CC1,n,x,n,n,x,x,x,x
COc1ccc(/C=C/S(=O)(=O)NCC(C)C)c(CNC(=O)OC(C)(C)C)c1,n,x,n,n,x,x,x,x
